FLuc inhib CS = firefly luciferase enzyme inhibitors, primary screen, artefact control for luciferase-based inhibitor screens, biochemical, luminescence, ATPLite; hit rate 1.5% among 200,000; 10 min; Luciferin 4-monooxygenase (Photinus pyralis), P08659; inhibition, % at 10 µM;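 active = inhibition above about 50% when tested at 10 µM, limit read from the data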
PPC-1+TRAIL kill = compounds killing PPC-1 cancer cells with TRAIL present, primary screen, TRAIL potentiator project, ATPLite luminescence, uHTS; PPC-1 cells + TRAIL, ATPLite viability luminescence; cell killing (% activity), % at 4 µM or 5 µM; hit rate 0.41% among 220,000; AID 1443, 2008;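 active = cell killing above 50% in the first pass at 4 µM, then a duplicate retest at 5 µM averaging 50% or more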;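 note: plate controls were cells with TRAIL plus DMSO for no effect and medium-only wells lacking cells for full effect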
FLuc act counter = FLuc activators, initial screening, artefact control for FLuc-dependent activation tests, biochemical, ATPlite luminescence. ATPlite luciferase biochemical, 10 min; 0 = ATP-free wells, 1 = DMSO control. 200,000 tested, under 10 active. AID 1027, 2008. activation factor at 10 µM;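 active = luciferase activation factor, scaled between plate controls, of at least 2 with compound at 10 µM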
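Assay system: Luciferase/luciferin reagent mix; Medium: PBS as buffer for the ATP substrate; Dosing: test compounds dosed from 2 mM stocks in 100% DMSO; Times: 10 min, room temperature; Signal: luminescence from luciferase reaction; Read-out: luciferase activation; Controls: No-ATP low control, compound-free enzyme-plus-ATP high control.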
PKD1 inh = inhibitors of human PKD1 kinase, biochemical, fluorescence polarization. Serine/threonine-protein kinase D1 (Homo sapiens), Q15139. PKD1 kinase fluorescence polarization assay. inhibition, % (concentration not given with the values). hit rate 0.056% among 200,000. AID 797, 2007; in the data active = inhibition above about 50%
Wee1 stabilizer = Wee1 degradation inhibitors, primary screen, cell-based, HeLa, Wee1K328M-luciferase, luminescence | HeLa Luc-Wee1K328M stability; 100% = proteasome inhibitor MG132 effect | Wee1-like protein kinase (Homo sapiens), P30291 | hit rate 1.2% among 220,000 | reporter increase, % at 5 µM | AID 1321, 2008;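 active = activation above the mean of all tested compounds plus 3 SD, set per screening run, cut at about 8.8% in these data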;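 note: cells exposed to compound for 20 h before luminescence read; 0% = DMSO alone and 100% = MG132 at 30 µM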
TRAIL sens C8 = viability loss with TRAIL in NB7+C8 cells, primary screen, TRAIL sensitizer project, cell-based, ATPlite luminescence; inhibition (viability loss, TRAIL sensitization), % at 10 µM; hit rate 1% among 360,000; AID 624354, 2012;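 active = compounds causing at least 50% loss of cell viability in the single-dose screen, relative to plate controls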
* marks the source's active call; other numbers are inactive results; . = no result given. Only some compounds are listed: those with a hit (about 2.2% of all), similar ones and a draw of the others.

SMILES | FLuc inhib CS | PPC-1+TRAIL kill | FLuc act counter | PKD1 inh | Wee1 stabilizer | TRAIL sens C8
Cc1ccc(O)c(NC(=O)CCC2CCCCC2)c1 | 40 | 19 | 0.6 | -4 | 9.1* | 41
O=C(C1CC(=O)N(c2ccc3c(c2)OCCO3)C1)N1CCN(c2cccc(C(F)(F)F)c2)CC1 (configuration not stated) | . | . | . | . | . | 9
CC(/C=C/c1cccc([N+](=O)[O-])c1)=N/NC(=O)c1cccnc1 | -6 | 12 | 1.1 | -8 | -1 | 10
CC(C)C(NC(=O)c1cccs1)C(=O)NC1=NCCS1 (configuration not stated) | -5 | -2 | 1 | -10 | -3 | -5
O=C1c2cccc3cccc(c23)C(=O)N1Cc1cccnc1 | . | 5 | . | . | -3 | -20
O=C(NC(=S)Nc1ccccn1)c1ccc(-c2ccccc2)cc1 | . | . | . | . | . | 78*
O=C(NCCOc1ccccc1)c1cc([N+](=O)[O-])ccc1N1CCOCC1 | . | . | . | . | . | 14
CCOC(=O)c1c(C)nn(-c2ccc(NC(=O)CSCC(=O)O)cc2)c1C | . | -21 | . | . | -1 | 1
Nc1nc(-c2ccc(-c3ccccc3)cc2)cs1 | 72* | 8 | 0.3 | -6 | 1 | 59*
CC1C(=O)N(Cc2cn(Cc3ccco3)nn2)CCS(=O)(=O)N1Cc1ccc(-c2ccc(Cl)c(Cl)c2)cc1 (configuration not stated) | . | . | . | . | . | 5
COc1ccc(CC(=O)N(Cc2ccccc2)c2cccc(C)c2)cc1OC | . | . | . | . | . | -14
COc1ccc2cc1Oc1ccc(cc1)C[C@H]1c3c(cc(OC)c4c3Oc3c(ccc5c3[C@H](C2)N(C)CC5)O4)CCN1C | . | . | . | . | . | 88*
Cc1cc(N2CCCCC2)nc2ccccc12 | 0 | 7 | 1 | 1 | 2 | 3
CN(C(=O)COC(=O)c1cccs1)c1ccccc1 | . | . | . | . | . | 0
COc1cccc(NC(=O)CSc2nc3c(sc4ccccc43)c(=O)n2CCN(C)C)c1 | -3 | -12 | 1 | -10 | -1 | 11
CN(C(=S)NC(=O)c1ccc(Cl)cc1)C1CCCCC1 | . | . | . | . | . | 50*
O=C(COc1ccc(S(=O)(=O)N2CCCC2)cc1)NCc1ccccn1 | . | . | . | . | . | -10
COc1ccc(/C=C/c2noc(-c3ccccc3O)n2)cc1 | 54* | 17 | 0.5 | -8 | -2 | 21
COc1ccc(C2(CNC(=O)C(=O)Nc3ccc(C)cc3)CCOCC2)cc1 | -5 | -7 | 1.1 | -8 | 2 | 1
COc1ccc2cc1Oc1ccc(cc1)CC1c3c(cc(OC)c4c3Oc3cc5c(cc3O4)CCNC5C2)CCN1C (configuration not stated) | . | 23 | . | . | -3 | 93*
Cc1cccc2sc(NNC(=O)c3ccc(S(=O)(=O)N4CC(C)CC(C)C4)cc3)nc12 (configuration not stated) | -9 | 27 | 1.1 | -5 | -1 | 66*
COc1ccc(/C=C/c2cc(-c3ccc(C)cc3)o[n+]2C)cc1 | -7 | 42 | 1.1 | -8 | -4 | 74*
O=C(COC(=O)c1ccccn1)c1ccc(Br)cc1 | 63* | -4 | 0.4 | -10 | -1 | -8
Cn1c(CCN2CCOCC2)nc2cc(NC(=O)COc3ccc(Cl)cc3)ccc21 | -5 | 28 | 1.1 | -7 | -3 | -8
Cc1ccc(-c2nnc(-c3ccc4c(c3)OCO4)o2)cc1 | 52* | 55* | 0.5 | -4 | -2 | 49
SMILES | FLuc inhib CS | PPC-1+TRAIL kill | FLuc act counter | PKD1 inh | Wee1 stabilizer | TRAIL sens C8
Oc1ccccc1-c1nc(/C=C/c2ccccc2)nn1-c1ccccc1 | 6 | 17 | 0.9 | -9 | 9.6* | 4
O=C(O)CCNC(=O)CCCn1nnc2ccccc2c1=O | . | 4 | . | . | 9.5* | 2
CC(=O)c1ccc(Nc2cc(C)nc3ccccc23)cc1 | -6 | 6 | 1.1 | -2 | 6 | -22
Cc1cc(NC(=O)c2cncc(Br)c2)ccc1NC(=O)c1cc2ccccc2o1 | . | . | . | . | . | 60*
CCCCn1c(SCC(=O)NC2CC(C)(C)NC(C)(C)C2)nc2cc(S(N)(=O)=O)ccc21 | . | 4 | . | . | 0 | -37
Cc1ccc(C(=O)NCCc2csc(-c3cccnc3)n2)cc1 | 68* | 38 | 0.3 | 2 | -4 | 43
Oc1ccc(-c2cn3cc(C(F)(F)F)ccc3n2)cc1 | 95* | 85* | 0.1 | -8 | 2 | 89*
CCC(C(=O)O/N=C(\N)c1ccccc1)c1ccccc1 (configuration not stated) | 6 | 11 | 0.9 | -6 | 1 | 71*
Cc1cccc(-n2ncc3c(N4CC(C)CC(C)C4)ncnc32)c1 (configuration not stated) | 19 | 14 | 0.8 | -3 | 3 | 20
Cc1cccn2c(=O)c3cc(C(=O)NCCc4ccccc4)c(=N)n(Cc4ccco4)c3nc12 | . | . | . | . | . | 60*
COc1ccc2c(c1)c(C(=O)N/N=C/c1cn(C)c3ccccc13)c(C)n2C | . | 13 | . | . | 9.4* | 14
CC(=Nc1cccc(O)c1)c1sc2ccccc2c1O | 53* | 35 | 0.5 | -14 | 0 | 10
Cc1onc(-c2ccccc2Cl)c1-c1nc(-c2ccccn2)no1 | 4 | 12 | 1 | -8 | -2 | 19
COCc1nnc(NC(=O)c2ccc(OC)cc2OC)s1 | 56* | 38 | 0.4 | 0 | 1 | 23
COc1ccc(CCNC(=O)CCCc2ccccc2)cc1OC | . | . | . | . | . | -13
Cc1ccc(NC(=O)C(C)NC(=O)OCc2ccccc2)cc1C (configuration not stated) | . | -20 | . | . | 5 | -10
Oc1ccccc1C=NNc1nc2ccccc2s1 | . | . | . | . | . | 25
CC(=O)N=c1c(C#N)cc2c(=O)n3cccc(C)c3nc2n1Cc1ccco1 | . | 4 | . | . | 9.1* | 15
O=C(N/N=C/c1cccc([N+](=O)[O-])c1)c1cccc(Br)c1 | 1 | -2 | 1 | 6 | 9.4* | 11
Cc1ccc(-c2ccccc2NC(=O)CCl)o1 | -3 | 0 | 1 | 1 | 2 | 48*
COc1ccc(-c2cn3nc4c(nc3n2)CCCC4)cc1 | 68* | 10 | 0.3 | 5 | 8 | -2
c1ccc(CSc2ccc(-c3ccccn3)nn2)nc1 | 16 | 24 | 0.8 | -1 | 9.7* | 19
Cc1csc(NC(=O)c2cc3ccccc3o2)n1 | . | . | . | . | . | 65*
CC(C)(C)C(=O)Nc1ccc(-c2cc3cc(Cl)ccc3o2)cc1 | . | 28 | . | . | -2 | 26
CCc1ccc(CN(C)C(=O)CCc2nnc(Cc3cccc(C)c3)o2)nc1 | -6 | 6 | 1.1 | -3 | 2 | -4

Screening results from PubChem BioAssay.
